Assay results published in article PMC3287054 (Bioorganic & medicinal chemistry letters, 2011).
Values after ≈ are worked out from the molar mass of the structure shown.

Tests used:
[1] = test system: calcineurin-dependent signaling pathway; assay: Yeast reporter assay, calcineurin-dependent signaling; assay type: cell-based; details: Saccharomyces cerevisiae, read-out: IC50 calcineurin-dependent signaling pathway
[2] = test system: murine 3T3 fibroblasts; assay: Mammalian fibroblast toxicity counterscreen; assay type: cell-based
[3] = test system: Hsp90-dependent signaling pathway; assay: Yeast reporter assay, Hsp90-dependent signaling; assay type: cell-based; details: Saccharomyces cerevisiae, read-out: IC50 Hsp90-dependent signaling pathway
[4] = test system: C. albicans clinical isolate CaCi-2; assay: CaCi-2 growth inhibition in the presence of fluconazole; assay type: cell-based, Candida albicans
In short: (§1)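 Candida albicans clinical isolates were incubated with test compound and a fixed 8 μg/mL fluconazole at 37 °C for 48 h. Growth inhibition was read by Alamar blue fluorometry. Values are the average of at least three runs.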

[5] = test system: CaCi-2; assay: CaCi-2 growth inhibition in the absence of fluconazole; assay type: cell-based, Candida albicans
[6] = Aqueous; assay type: physicochemical; details: aqueous / PBS solution, in words
[7] = test system: C. albicans clinical isolate CaCi-8; assay: CaCi-8 growth inhibition in the presence of fluconazole; assay type: cell-based, Candida albicans; details: at approximately 1 μM, with fluconazole
In short: as §1

[8] = test system: CaCi-8; assay: Fluconazole MIC determination, CaCi-8; assay type: cell-based; details: Candida albicans, read-out: MIC for CaCi-8
[9] = test system: CaCi-2; assay: Fluconazole MIC determination, CaCi-2; assay type: cell-based; details: Candida albicans, read-out: MIC for CaCi-2

Q: For `O=C(c1ccc(Cl)cc1)N1CCN(c2ccnc3cc(Cl)ccc23)CC1` [Compound 1], which IC50 [1] is on record?
A: > 26 µM

Q: What about the “Concentration up to which murine 3T3 fibroblasts showed no response” value [2] of the same compound?
A: > 26 µM

Q: What about the IC50 [3] of the same compound?
A: > 26 µM

Q: What about the “Growth inhibition of CaCi-2” value ([4]; at approximately 1 μM, with fluconazole) of the same compound?
A: 97–100%

Q: And the “Effect on CaCi-2 in the absence of fluconazole” value [5]?
A: no discernible effect

Q: What about the Solubility [6] of the same compound?
A: poor aqueous solubility

Q: And the “Growth inhibition of CaCi-8” value [7]?
A: 97–100%

Q: Which inhibition at 10 µM ([4]; Candida albicans, read-out: Growth inhibition (control)) does the source give for `COC1=C2C[C@@H](C)C[C@H](OC)[C@H](O)[C@@H](C)/C=C(\C)[C@H](OC(N)=O)[C@@H](OC)/C=C\C=C(/C)C(=O)NC(=CC1=O)C2=O` [Geldanamycin] here?
A: 100%

Q: For `OC(Cn1cncn1)(Cn1cncn1)c1ccc(F)cc1F` [fluconazole], which MIC [8] is on record?
A: 8 µg/mL (≈ 26.1 µM)

Q: And the MIC [9]?
A: 2 µg/mL (≈ 6.53 µM)

Q: What about the inhibition at 8 µg/mL ([4]; Candida albicans, read-out: Baseline growth inhibition in CaCi-2) of the same compound?
A: 60 to 80%
